CC50, IC50 and selectivity ratio data for 20 compounds are collected here from ChEMBL document CHEMBL4368882, “Synthesis and biological evaluation against Leishmania donovani of novel hybrid molecules containing indazole-based 2-pyrone scaffolds” (Medchemcomm, 2019).

Data set [1] is described as follows: Cytotoxicity against mouse RAW264.7 cells after 48 hrs by resazurin dye-based assay. The class given is cell-based. The method, boiled down: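 RAW 264.7 cells seeded at 2 × 10⁴ per well in DMEM with 10% HIFBS and penicillin–streptomycin, 24 h preculture. Two-fold serial dilutions for 48 h at 37 °C, 5% CO₂. Resazurin (450 μM, 10 μL) added for 4 h in the dark, OD570/OD600 read. CC50 is the concentration reducing macrophage growth by 50%.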

The test system of data set [2] is Leishmania donovani. The data set is described as follows: Antileishmanial activity against Leishmania donovani MHOM/ET/67/HU3 axenic amastigotes after 72 hrs by resazurin dye-based assay. The class given is functional, organism-based. The following applies: MHOM/ET/67/HU3, 72 h. Background: The colour change of resazurin is a common sign of viable cells or microbes.

Data set [3] has as its system Leishmania donovani. Nature of the data set: Antileishmanial activity against Leishmania donovani MHOM/ET/67/HU3 intramacrophage amastigotes infected in mouse RAW264.7 cells after 48 hrs by SYBR green1 dye-based fluorescence assay. Type of data set: functional, organism-based. The following applies: MHOM/ET/67/HU3, RAW264.7, 48 h. The method, boiled down:
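RAW 264.7 macrophages (2 × 10⁴ per well, 24 h preculture) infected with axenic amastigotes at 16:1 parasite:macrophage for 24 h. Extracellular parasites then removed. Two-fold serial dilutions from 100 μM maximum in DMEM complete medium for 48 h. Cells lysed in Direct PCR Lysis Reagent with 3 freeze–thaw cycles and proteinase K 50 μg mL⁻¹ at 55 °C overnight. Extract mixed with SYBR Green I.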

The nature of data set [4]: Selectivity index, ratio of CC50 for mouse RAW264.7 cells to IC50 for Leishmania donovani MHOM/ET/67/HU3 intramacrophage amastigotes infected in mouse RAW264.7 cells. The class given is toxicity, cell-based. The following applies: read-out: Ratio CC50/IC50. The gist of the method:
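Ratio of the RAW 264.7 CC₅₀ to the intramacrophage amastigote IC₅₀, both measured in this work.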

Bounds are passed on as bounds.

What is called CC50 is the concentration that lowers cell viability or growth by half. For orientation: IC50 means the concentration needed to halve the response being measured. Lower therefore signals greater potency in that assay. `CC1=CC(=O)/C(=C(/C)Nc2ccc3cnn(Cc4ccc(C)cc4)c3c2)C(=O)O1` gave a half-maximal cytotoxic concentration (CC50) at 48 h in data set [1] above 100 µM. In addition, the half-inhibitory concentration (IC50) in the data set on Leishmania donovani [2] and with Leishmania donovani [3] was above 100 µM in each case.

`CC1=CC(=O)/C(=C(/C)Nc2ccc3cn(Cc4ccc(C)cc4)nc3c2)C(=O)O1` yielded a cytotoxic concentration (CC50) at 48 h in data set [1] above 100 µM. Further, the IC50 in the data set with Leishmania donovani [2] came out at 49.6 µM; in the data set with Leishmania donovani [3], 57.4 µM.

As for `CCn1ncc2cc(N/C(C)=C3\C(=O)C=C(C)OC3=O)ccc21`, in data set [1], the CC50 at 48 h was above 100 µM. For the same compound, the concentration for half-maximal inhibition (IC50) with Leishmania donovani [2] and in the data set with Leishmania donovani [3] was above 100 µM throughout.

In data set [1], `CCn1cc2ccc(N/C(C)=C3\C(=O)C=C(C)OC3=O)cc2n1` returned a cytotoxic concentration (CC50) at 48 h above 100 µM. Also, the half-inhibitory concentration (IC50) in the data set with Leishmania donovani [2] and in the data set on Leishmania donovani [3] was above 100 µM each time.

In the case of `CCn1nc(Cl)c2ccc(N/C(C)=C3\C(=O)C=C(C)OC3=O)cc21`, it took 6.23 µM to reach half-maximal cytotoxicity in data set [1] (CC50 at 48 h). Further, the concentration for half-maximal inhibition (IC50) in the data set on Leishmania donovani [2] is 11 µM; in the data set with Leishmania donovani [3] it was 6.5 µM. Further, in data set [4], the selectivity ratio worked out at 0.96.

Consider `C=CCn1ncc2ccc(N/C(C)=C3\C(=O)C=C(C)OC3=O)cc21`, for which, in data set [1], the CC50 at 48 h was above 100 µM. Moreover, the half-maximal inhibitory concentration (IC50) with Leishmania donovani [2] and in the data set on Leishmania donovani [3] was above 100 µM in each case.

In data set [1], `C=CCn1ncc2cc(N/C(C)=C3\C(=O)C=C(C)OC3=O)ccc21` showed a cytotoxic concentration (CC50) at 48 h above 100 µM. Moreover, the concentration for half-maximal inhibition (IC50) with Leishmania donovani [2] and in the data set on Leishmania donovani [3] was above 100 µM in each case.

Compound `C=CCn1nc(Cl)c2ccc(N/C(C)=C3\C(=O)C=C(C)OC3=O)cc21` registered a CC50 at 48 h in data set [1] above 100 µM. The IC50 in the data set on Leishmania donovani [2] and in the data set on Leishmania donovani [3] was above 100 µM each time.

In data set [1], `CC1=CC(=O)/C(=C(/C)Nc2ccc3c(Cl)n(Cc4ccc(C)cc4)nc3c2)C(=O)O1` showed a 50% cytotoxic concentration (CC50) at 48 h above 100 µM. Also, the IC50 with Leishmania donovani [2] and in the data set with Leishmania donovani [3] was above 100 µM throughout.

Compound `CC1=CC(=O)/C(=C(/C)Nc2ccc3cnn(C)c3c2)C(=O)O1` yielded a half-maximal cytotoxic concentration (CC50) at 48 h in data set [1] above 100 µM. The IC50 with Leishmania donovani [2] and in the data set on Leishmania donovani [3] was above 100 µM each time.

Take `CCn1cc2cc(N/C(C)=C3\C(=O)C=C(C)OC3=O)ccc2n1`: the cytotoxic concentration (CC50) at 48 h in data set [1] is above 100 µM. Besides, the half-inhibitory concentration (IC50) in the data set with Leishmania donovani [2] and in the data set on Leishmania donovani [3] was above 100 µM in each case.

In the case of `C=CCn1cc2ccc(N/C(C)=C3\C(=O)C=C(C)OC3=O)cc2n1`, the 50% cytotoxic concentration (CC50) at 48 h in data set [1] is above 100 µM. For the same compound, the concentration for half-maximal inhibition (IC50) with Leishmania donovani [2] and in the data set on Leishmania donovani [3] was above 100 µM in each case.

Take `CCn1nc2cc(N/C(C)=C3\C(=O)C=C(C)OC3=O)ccc2c1Cl`: in data set [1], it took 6.25 µM to reach half-maximal cytotoxicity (CC50 at 48 h). The 50% inhibitory concentration (IC50) in the data set with Leishmania donovani [2] came to 2.48 µM; in the data set on Leishmania donovani [3] it was 2.25 µM. The selectivity ratio in data set [4] was found to be 2.77.

In data set [1], `CC1=CC(=O)/C(=C(/C)Nc2ccc3c(cnn3C)c2)C(=O)O1` gave a CC50 at 48 h above 100 µM. Besides, the IC50 in the data set on Leishmania donovani [2] and in the data set with Leishmania donovani [3] was above 100 µM in each case.

On to `CC1=CC(=O)/C(=C(/C)Nc2ccc3c(Cl)nn(Cc4ccc(C)cc4)c3c2)C(=O)O1`, for which the half-maximal cytotoxic concentration (CC50) at 48 h in data set [1] is above 100 µM. Also, the IC50 in the data set on Leishmania donovani [2] amounted to 62.6 µM; with Leishmania donovani [3] it was 49.9 µM.

With `CC1=CC(=O)/C(=C(/C)Nc2ccc3c(Cl)nn(C)c3c2)C(=O)O1`, the half-maximal cytotoxic concentration (CC50) at 48 h in data set [1] was above 100 µM. Also, the IC50 in the data set with Leishmania donovani [2] and with Leishmania donovani [3] was above 100 µM in each case.

`CC1=CC(=O)/C(=C(/C)Nc2ccc3nn(C)cc3c2)C(=O)O1` had a CC50 at 48 h in data set [1] above 100 µM. In addition, the half-maximal inhibitory concentration (IC50) in the data set on Leishmania donovani [2] and with Leishmania donovani [3] was above 100 µM each time.

Take `CC1=CC(=O)/C(=C(/C)Nc2ccc3c(Cl)n(C)nc3c2)C(=O)O1`: in data set [1], the CC50 at 48 h was 6.26 µM. Further, the IC50 in the data set with Leishmania donovani [2] amounted to 11.9 µM; with Leishmania donovani [3], 3.25 µM. The selectivity ratio in data set [4] is 1.92.

Turning to `CCn1ncc2ccc(N/C(C)=C3\C(=O)C=C(C)OC3=O)cc21`, the CC50 at 48 h in data set [1] is above 100 µM. In addition, the IC50 with Leishmania donovani [2] and with Leishmania donovani [3] was above 100 µM throughout.

Compound `C[C@@H]1[C@H](O)[C@@H](C)/C=C/C=C/C=C/C=C/C=C/C=C/C=C/[C@H](O[C@@H]2O[C@H](C)[C@@H](O)[C@H](N)[C@@H]2O)C[C@@H]2O[C@](O)(C[C@@H](O)C[C@@H](O)[C@H](O)CC[C@@H](O)C[C@@H](O)CC(=O)O[C@H]1C)C[C@H](O)[C@H]2C(=O)O` [AMPHOTERICIN B] had a CC50 at 48 h in data set [1] of 4.23 µM. Moreover, the concentration for half-maximal inhibition (IC50) in the data set on Leishmania donovani [3] was 0.115 µM.
